Reference: ChEMBL document CHEMBL1127482 (J Med Chem, 1994)
*1 amine or outer side, *2 acyl side, *3 side chain or, on linkers, in order; H or OH if unused. Where a SMILES comes first, the peptide text is derived from it. Bridges are numbered along the chain shown (N, C = ends). X1 = O=C(CC1(S[*:2])CCCCC1)[*:1]; X4 = C[C@H](S[*:2])C(=O)[*:1]

Columns and labels:
Homo sapiens = organism: Homo sapiens; test: Inhibition of 10 uM ADP induced platelet aggregation in human platelet rich citreated plasma (PRP); type: functional
Outline: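 Aggregation is read as the increase in light transmission in an aggregometer, with platelets used within 3 h of collection. IC50 comes from regression of dose-response curves for inhibition of maximal aggregation, adjusted against a standard run in each experiment.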

Integrin alpha-V/beta-5 = Integrin alpha-V/beta-5 (Homo sapiens, UniProt P06756+P18084); test: Binding affinity against integrin alpha V-beta5 in enzyme linked immunosorbent assay (ELISA); type: protein-complex assay
Sequence of Integrin alpha-V/beta-5 (P06756 31-889 limits assumed): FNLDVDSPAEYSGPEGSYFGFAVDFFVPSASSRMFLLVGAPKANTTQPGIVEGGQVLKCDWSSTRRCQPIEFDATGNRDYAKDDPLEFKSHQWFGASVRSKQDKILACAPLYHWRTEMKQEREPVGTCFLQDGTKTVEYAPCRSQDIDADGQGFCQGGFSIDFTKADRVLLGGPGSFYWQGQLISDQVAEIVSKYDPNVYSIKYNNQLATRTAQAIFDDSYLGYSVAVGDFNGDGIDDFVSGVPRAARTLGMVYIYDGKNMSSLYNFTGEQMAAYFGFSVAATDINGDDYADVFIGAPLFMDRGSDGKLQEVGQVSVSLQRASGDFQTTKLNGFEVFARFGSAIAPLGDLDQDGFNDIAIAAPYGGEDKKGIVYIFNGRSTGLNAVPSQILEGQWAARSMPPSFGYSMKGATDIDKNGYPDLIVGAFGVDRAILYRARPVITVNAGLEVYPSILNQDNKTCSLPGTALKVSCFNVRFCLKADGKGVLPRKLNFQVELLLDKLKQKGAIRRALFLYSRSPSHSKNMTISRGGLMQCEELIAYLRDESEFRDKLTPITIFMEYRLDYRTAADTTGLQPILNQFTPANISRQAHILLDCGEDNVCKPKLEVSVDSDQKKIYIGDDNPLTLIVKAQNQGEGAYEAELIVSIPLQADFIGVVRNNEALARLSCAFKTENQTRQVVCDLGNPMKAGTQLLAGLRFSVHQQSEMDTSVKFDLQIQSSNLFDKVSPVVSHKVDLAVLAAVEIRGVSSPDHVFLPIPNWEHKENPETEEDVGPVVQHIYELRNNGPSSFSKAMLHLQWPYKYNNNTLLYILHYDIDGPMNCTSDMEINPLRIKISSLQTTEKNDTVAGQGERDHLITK
Sequence of Integrin alpha-V/beta-5 (P06756 891-1048 limits assumed): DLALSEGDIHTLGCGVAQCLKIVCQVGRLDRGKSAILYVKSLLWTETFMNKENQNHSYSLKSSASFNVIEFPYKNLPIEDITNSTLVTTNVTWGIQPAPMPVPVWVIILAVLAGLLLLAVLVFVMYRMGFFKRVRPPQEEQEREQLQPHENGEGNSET
Sequence of Integrin alpha-V/beta-5 (P18084 24-799 limits assumed): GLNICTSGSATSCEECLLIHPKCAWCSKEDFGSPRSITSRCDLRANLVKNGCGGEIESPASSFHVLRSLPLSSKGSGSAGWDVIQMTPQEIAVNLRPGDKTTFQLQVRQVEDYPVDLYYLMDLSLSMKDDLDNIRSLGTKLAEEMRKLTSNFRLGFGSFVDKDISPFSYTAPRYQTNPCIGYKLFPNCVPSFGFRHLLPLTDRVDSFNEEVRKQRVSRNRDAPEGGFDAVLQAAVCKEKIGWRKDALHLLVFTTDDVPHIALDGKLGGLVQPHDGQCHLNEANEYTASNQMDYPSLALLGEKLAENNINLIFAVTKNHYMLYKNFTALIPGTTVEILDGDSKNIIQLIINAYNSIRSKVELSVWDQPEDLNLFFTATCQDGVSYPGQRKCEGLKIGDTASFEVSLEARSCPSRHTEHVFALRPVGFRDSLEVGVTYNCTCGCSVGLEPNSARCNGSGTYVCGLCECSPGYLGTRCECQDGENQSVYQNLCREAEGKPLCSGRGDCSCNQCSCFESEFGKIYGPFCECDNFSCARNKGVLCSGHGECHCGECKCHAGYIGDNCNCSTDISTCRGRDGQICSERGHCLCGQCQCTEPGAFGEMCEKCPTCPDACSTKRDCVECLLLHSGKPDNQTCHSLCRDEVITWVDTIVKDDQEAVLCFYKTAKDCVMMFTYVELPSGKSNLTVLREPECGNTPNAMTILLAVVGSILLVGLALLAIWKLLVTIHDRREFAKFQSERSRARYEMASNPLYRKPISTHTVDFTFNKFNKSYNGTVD
Outline: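 It is added to wells coated with human vitronectin in 0.1 M carbonate, pH 9.6, with 10-fold serial peptide dilutions for 3 h at room temperature. Detection uses rabbit anti-VnR, HRP anti-rabbit IgG and o-phenylenediamine/H2O2.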

[1] = target: Integrin alpha-IIb/beta-3 (Homo sapiens, UniProt P05106+P08514); test: Binding affinity against integrin alpha 2b-beta 3 in enzyme linked immunosorbent assay (ELISA); type: protein-complex assay
Sequence of Integrin alpha-IIb/beta-3 (P05106 27-788 limits assumed): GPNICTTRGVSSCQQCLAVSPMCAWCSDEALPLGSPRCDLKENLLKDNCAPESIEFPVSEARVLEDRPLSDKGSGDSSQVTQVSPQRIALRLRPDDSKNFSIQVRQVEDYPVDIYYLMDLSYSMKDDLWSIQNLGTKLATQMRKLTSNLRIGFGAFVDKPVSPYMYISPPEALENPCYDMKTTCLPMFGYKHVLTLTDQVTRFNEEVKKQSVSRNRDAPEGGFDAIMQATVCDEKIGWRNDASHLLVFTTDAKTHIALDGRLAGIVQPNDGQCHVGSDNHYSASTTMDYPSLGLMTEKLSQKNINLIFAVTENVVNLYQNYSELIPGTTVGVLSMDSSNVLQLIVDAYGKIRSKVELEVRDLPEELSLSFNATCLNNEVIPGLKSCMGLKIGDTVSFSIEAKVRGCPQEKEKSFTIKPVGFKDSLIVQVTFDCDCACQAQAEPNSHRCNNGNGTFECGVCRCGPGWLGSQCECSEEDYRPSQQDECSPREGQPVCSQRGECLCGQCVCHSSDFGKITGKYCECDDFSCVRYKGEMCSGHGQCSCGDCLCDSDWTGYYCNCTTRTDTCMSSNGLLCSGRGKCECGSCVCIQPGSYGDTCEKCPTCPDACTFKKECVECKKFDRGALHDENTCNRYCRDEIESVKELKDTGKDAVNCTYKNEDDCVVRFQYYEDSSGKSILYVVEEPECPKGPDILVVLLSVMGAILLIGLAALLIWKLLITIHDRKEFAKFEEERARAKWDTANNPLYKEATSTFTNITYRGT
Sequence of Integrin alpha-IIb/beta-3 (P08514 32-887 limits assumed): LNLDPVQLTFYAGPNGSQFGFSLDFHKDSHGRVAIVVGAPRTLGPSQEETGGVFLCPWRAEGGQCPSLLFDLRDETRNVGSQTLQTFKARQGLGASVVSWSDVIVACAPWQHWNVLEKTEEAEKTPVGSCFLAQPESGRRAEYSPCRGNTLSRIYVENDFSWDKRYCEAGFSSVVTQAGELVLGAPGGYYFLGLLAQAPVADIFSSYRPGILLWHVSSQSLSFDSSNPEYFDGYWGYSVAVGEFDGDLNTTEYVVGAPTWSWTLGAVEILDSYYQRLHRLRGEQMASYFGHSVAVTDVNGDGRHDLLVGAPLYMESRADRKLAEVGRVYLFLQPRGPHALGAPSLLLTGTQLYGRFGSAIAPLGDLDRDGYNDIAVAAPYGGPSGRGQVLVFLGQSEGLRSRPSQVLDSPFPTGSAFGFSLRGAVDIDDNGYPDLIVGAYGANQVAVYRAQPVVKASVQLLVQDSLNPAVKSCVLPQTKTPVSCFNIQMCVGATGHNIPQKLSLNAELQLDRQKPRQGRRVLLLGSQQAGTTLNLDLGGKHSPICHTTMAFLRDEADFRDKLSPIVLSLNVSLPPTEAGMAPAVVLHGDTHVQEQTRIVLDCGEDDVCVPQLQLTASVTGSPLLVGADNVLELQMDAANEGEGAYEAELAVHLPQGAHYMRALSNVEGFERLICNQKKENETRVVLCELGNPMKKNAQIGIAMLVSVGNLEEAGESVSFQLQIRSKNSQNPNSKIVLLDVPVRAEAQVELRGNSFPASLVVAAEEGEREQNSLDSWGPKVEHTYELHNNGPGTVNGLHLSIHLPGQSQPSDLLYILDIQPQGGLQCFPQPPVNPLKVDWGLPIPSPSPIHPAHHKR
Sequence of Integrin alpha-IIb/beta-3 (P08514 891-1039 limits assumed): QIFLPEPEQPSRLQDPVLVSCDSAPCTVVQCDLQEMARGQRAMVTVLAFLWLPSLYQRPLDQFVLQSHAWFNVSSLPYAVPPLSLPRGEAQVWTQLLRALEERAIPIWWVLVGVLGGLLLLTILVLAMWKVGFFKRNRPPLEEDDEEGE
Outline: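 Purified human platelet αIIbβ3 (from outdated platelets, octyl glucoside extract) in TBS with 20 mM octyl glucoside, 2 mM MgCl2 and 2 mM CaCl2 binds to plate-coated human fibrinogen (10 µg/mL in TBS) with 10-fold serial peptide dilutions for 3 h at room temperature. Bound receptor is detected with rabbit anti-αIIbβ3, then HRP anti-rabbit IgG, with o-phenylenediamine/H2O2 at pH 5.0. IC50 is reported.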

Compound | IC50 (Homo sapiens) | IC50 (Integrin alpha-V/beta-5) | IC50 [1]
COc1ccc(C[C@@H]2NC(=O)[C@H](CC(=O)O)NC(=O)CNC(=O)[C@H](CCCNC(=N)N)NC(=O)[C@H](Cc3ccc(O)cc3)NC(=O)CNC(=O)[C@@H](NC(=O)[C@@H](N)CCCNC(=N)N)C3(CCCCC3)SSC[C@@H](C(=O)N[C@@H](CCCNC(=N)N)C(=O)O)NC(=O)[C@H](CCCNC(=N)N)NC2=O)cc1 | 850 nM | 8800 nM | 
COc1ccc(C[C@@H]2NC(=O)[C@H](CC(=O)O)NC(=O)CNC(=O)[C@H](CCCN=C(N)N)NC(=O)[C@@H](Cc3c[nH]cn3)NC(=O)CNC(=O)[C@@H](NC(=O)[C@@H](N)CCCN=C(N)N)C3(CCCCC3)SSC[C@@H](C(=O)N[C@@H](CCCN=C(N)N)C(=O)O)NC(=O)[C@H](CCCN=C(N)N)NC2=O)cc1 | 400 nM |  | 
COc1ccc(C[C@@H]2NC(=O)[C@H](CC(=O)O)NC(=O)CNC(=O)[C@H](CCCN=C(N)N)NC(=O)[C@H](Cc3c[nH]cn3)NC(=O)[C@H](CC(N)=O)NC(=O)[C@@H](NC(=O)[C@@H](N)CCCN=C(N)N)C3(CCCCC3)SSC[C@@H](C(=O)N[C@@H](CCCN=C(N)N)C(=O)O)NC(=O)[C@H](CCCN=C(N)N)NC2=O)cc1 | 990 nM |  | 
COc1ccc(C[C@@H]2NC(=O)[C@H](CC(=O)O)NC(=O)CNC(=O)[C@H](CCCN=C(N)N)NC(=O)[C@H](Cc3c[nH]cn3)NC(=O)[C@H](CC(=O)O)NC(=O)[C@@H](NC(=O)[C@@H](N)CCCN=C(N)N)C3(CCCCC3)SSC[C@@H](C(=O)N[C@@H](CCCN=C(N)N)C(=O)O)NC(=O)[C@H](CCCN=C(N)N)NC2=O)cc1 | 2750 nM | 7200 nM | 
CC(C)[C@H]1NC(=O)[C@H](CC(=O)O)NC(=O)CNC(=O)[C@H](CCCN=C(N)N)NC(=O)[C@@H](Cc2c[nH]cn2)NC(=O)CNC(=O)[C@@H](N)CCC/N=C(/N)NC(=O)[C@H](N)C2(CCCCC2)SSC[C@@H](C(=O)N[C@@H](CCCN=C(N)N)C(=O)O)NC(=O)[C@H](CCCN=C(N)N)NC1=O | 690 nM |  | 
NC(N)=NCCC[C@H](NC(=O)[C@@H]1CSSC2(CCCCC2)[C@H](NC(=O)[C@@H](N)CCCN=C(N)N)C(=O)NCC(=O)N[C@@H](Cc2c[nH]cn2)C(=O)N[C@@H](CCCN=C(N)N)C(=O)NCC(=O)N[C@@H](CC(=O)O)C(=O)N[C@@H](Cc2ccc(O)cc2)C(=O)N[C@@H](CCCN=C(N)N)C(=O)N1)C(=O)O | 970 nM |  | 
COc1ccc(C[C@@H]2NC(=O)[C@H](CC(=O)O)NC(=O)CNC(=O)[C@H](CCCN=C(N)N)NC(=O)[C@H](Cc3c[nH]cn3)NC(=O)[C@H](CO)NC(=O)[C@@H](NC(=O)[C@@H](N)CCCN=C(N)N)C3(CCCCC3)SSC[C@@H](C(=O)N[C@@H](CCCN=C(N)N)C(=O)O)NC(=O)[C@H](CCCN=C(N)N)NC2=O)cc1 | 950 nM | 6600 nM | 
COc1ccc(C[C@@H]2NC(=O)[C@H](CC(=O)O)NC(=O)CNC(=O)[C@H](CCCNC(=N)N)NC(=O)[C@@H]3CCCN3C(=O)[C@H](CC(N)=O)NC(=O)[C@@H](NC(C)=O)CSSC[C@@H](C(N)=O)NC(=O)[C@H](C)NC2=O)cc1 |  | 8850 nM | 
N=C(N)NCCC[C@H](NC(=O)[C@@H]1CSSC2(CCCCC2)[C@H](NC(=O)[C@@H](N)CCCNC(=N)N)C(=O)NCC(=O)N[C@@H](Cc2c[nH]cn2)C(=O)N[C@@H](CCCNC(=N)N)C(=O)NCC(=O)N[C@@H](CC(=O)O)C(=O)N[C@@H](CCc2ccccc2)C(=O)N[C@@H](CCCNC(=N)N)C(=O)N1)C(=O)O | 600 nM |  | 
CC[C@H](C)[C@@H]1NC(=O)[C@@H](NC(=O)[C@@H](N)CCCN=C(N)N)C2(CCCCC2)SSC[C@@H](C(=O)N[C@@H](CCCN=C(N)N)C(=O)O)NC(=O)[C@H](CCCN=C(N)N)NC(=O)[C@H](Cc2ccc(OC)cc2)NC(=O)[C@H](CC(=O)O)NC(=O)CNC(=O)[C@H](CCCN=C(N)N)NC(=O)[C@H](Cc2c[nH]cn2)NC1=O |  | 9900 nM | 
CCCCOc1ccc(C[C@@H]2NC(=O)[C@H](CC(=O)O)NC(=O)CNC(=O)[C@H](CCCNC(=N)N)NC(=O)[C@@H]3CCCN3C(=O)[C@H](CC(N)=O)NC(=O)[C@@H](NC(C)=O)CSSC[C@@H](C(N)=O)NC(=O)[C@H](CCCNC(=N)N)NC2=O)cc1 | 100 nM | 10000 nM | 
COc1ccc(C[C@@H]2NC(=O)[C@H](CC(=O)O)NC(=O)CNC(=O)[C@H](CCCNC(=N)N)NC(=O)[C@@H]3CCCN3C(=O)CNC(=O)[C@@H](NC(=O)[C@@H](N)CCCNC(=N)N)C3(CCCCC3)SSC[C@@H](C(=O)N[C@@H](CCCNC(=N)N)C(=O)O)NC(=O)[C@H](CCCNC(=N)N)NC2=O)cc1 |  | 1700 nM | 
COc1ccc(C[C@@H]2NC(=O)[C@H](CC(=O)O)NC(=O)CNC(=O)[C@H](CCCNC(=N)N)NC(=O)[C@@H]3CCCN3C(=O)[C@H](CC(N)=O)NC(=O)[C@@H](NC(C)=O)CSSC[C@@H](C(N)=O)NC(=O)[C@H](CC(C)C)NC2=O)cc1 | 7600 nM | 7140 nM | 
COc1ccc(C[C@@H]2NC(=O)[C@H](CC(=O)O)NC(=O)CNC(=O)[C@H](CCCNC(=N)N)NC(=O)[C@@H](Cc3ccc(O)cc3)NC(=O)CNC(=O)[C@@H](NC(=O)[C@@H](N)CCCNC(=N)N)C3(CCCCC3)SSC[C@@H](C(=O)N[C@@H](CCCNC(=N)N)C(=O)O)NC(=O)[C@H](CCCNC(=N)N)NC2=O)cc1 | 520 nM | 10000 nM | 
CC(C)C[C@@H]1NC(=O)[C@H](CC(=O)O)NC(=O)CNC(=O)[C@H](CCCNC(=N)N)NC(=O)[C@H](Cc2c[nH]cn2)NC(=O)CNC(=O)[C@H](NC(=O)CN)C(C)(C)SSC[C@@H](C(=O)N[C@@H](C)C(=O)O)NC(=O)[C@H](CCCNC(=N)N)NC1=O (stereo in doubt; 1) |  | 8260 nM | 
CC(C)C[C@@H]1NC(=O)[C@H](CC(=O)O)NC(=O)CNC(=O)[C@H](CCCNC(=N)N)NC(=O)[C@H](Cc2c[nH]cn2)NC(=O)CNC(=O)[C@H](NC(=O)CN)C(C)(C)SSC[C@@H](C(=O)N[C@@H](C)C(=O)O)NC(=O)[C@H](CCCNC(=N)N)NC1=O (stereo in doubt; 2) |  |  | 150 nM

More lines, now with the values ahead:

IC50 (Homo sapiens) | IC50 (Integrin alpha-V/beta-5) | IC50 [1] | Compound
 | 3460 nM |  | COc1ccc(C[C@@H]2NC(=O)[C@H](CC(=O)O)NC(=O)CNC(=O)[C@H](CCCNC(=N)N)NC(=O)[C@@H]3CCCN3C(=O)[C@H](CC(N)=O)NC(=O)[C@@H](NC(C)=O)CSSC[C@@H](C(N)=O)NC(=O)[C@H](CCCNC(N)=O)NC2=O)cc1
 | 7700 nM |  | COc1ccc(C[C@@H]2NC(=O)[C@H](CC(=O)O)NC(=O)CNC(=O)[C@H](CCCNC(=N)N)NC(=O)[C@@H]3CCCN3C(=O)[C@H](CC(N)=O)NC(=O)[C@@H](NC(C)=O)CSSC[C@@H](C(N)=O)NC(=O)[C@H](CCCN)NC2=O)cc1
 | 3000 nM |  | COc1ccc(C[C@@H]2NC(=O)[C@H](CC(=O)O)NC(=O)CNC(=O)[C@H](CCCN=C(N)N)NC(=O)[C@@H]3CCCN3C(=O)[C@H](CC(N)=O)NC(=O)CCSSC[C@@H](C(N)=O)NC(=O)[C@H](CCCN=C(N)N)NC2=O)cc1
 | 9470 nM |  | COc1ccc(C[C@@H]2NC(=O)[C@H](CC(=O)O)NC(=O)CNC(=O)[C@H](CCCNC(=N)N)NC(=O)[C@@H]3CCCN3C(=O)[C@H](CC(N)=O)NC(=O)[C@@H](NC(C)=O)CSSC[C@@H](C(N)=O)NC(=O)[C@H](CCC(=O)O)NC2=O)cc1
 | 2340 nM |  | COc1ccc(C[C@@H]2NC(=O)[C@H](CC(=O)O)NC(=O)CNC(=O)[C@H](CCCN=C(N)N)NC(=O)[C@@H]3CCCN3C(=O)[C@H](CC(N)=O)NC(=O)[C@@H](NC(C)=O)C3(CCCCC3)SSC[C@@H](C(N)=O)NC(=O)[C@H](CCCN=C(N)N)NC2=O)cc1 [listing 1 of 2 here]
150 nM |  |  | COc1ccc(C[C@@H]2NC(=O)[C@H](CC(=O)O)NC(=O)CNC(=O)[C@H](CCCN=C(N)N)NC(=O)[C@@H]3CCCN3C(=O)[C@H](CC(N)=O)NC(=O)[C@@H](NC(C)=O)C3(CCCCC3)SSC[C@@H](C(N)=O)NC(=O)[C@H](CCCN=C(N)N)NC2=O)cc1 [listing 2 of 2 here]
 | 5820 nM |  | COc1ccc(C[C@@H]2NC(=O)[C@H](CC(=O)O)NC(=O)CNC(=O)[C@H](CCCNC(=N)N)NC(=O)[C@@H]3CCCN3C(=O)[C@H](CC(N)=O)NC(=O)[C@@H](NC(C)=O)CSSC[C@@H](C(N)=O)NC(=O)[C@H](CCCCN)NC2=O)cc1
480 nM |  |  | CCCCOc1ccc(C[C@@H]2NC(=O)[C@H](CC(=O)O)NC(=O)CNC(=O)[C@H](CCCN=C(N)N)NC(=O)[C@@H]3CCCN3C(=O)[C@H]([C@@H](C)CC)NC(=O)[C@@H](NC(C)=O)CSSC[C@@H](C(N)=O)NC(=O)[C@H](CCCN=C(N)N)NC2=O)cc1
700 nM |  |  | COc1ccc(C[C@@H]2NC(=O)[C@H](CC(=O)O)NC(=O)CNC(=O)[C@H](CCCCN)NC(=O)[C@@H]3CCCN3C(=O)[C@H](CC(N)=O)NC(=O)[C@@H](NC(C)=O)CSSC[C@@H](C(N)=O)NC(=O)[C@H](CCCN=C(N)N)NC2=O)cc1
330 nM |  |  | CC[C@H](C)[C@@H]1NC(=O)[C@@H](NC(C)=O)CSSC[C@@H](C(N)=O)NC(=O)[C@H](CCCN=C(N)N)NC(=O)[C@H](Cc2ccc(O)cc2)NC(=O)[C@H](CC(=O)O)NC(=O)CNC(=O)[C@H](CCCN=C(N)N)NC(=O)[C@@H]2CCCN2C1=O (Ac-CIPRGDYRC-NH2; disulfide 1-9)
170 nM | 4900 nM |  | COc1ccc(C[C@@H]2NC(=O)[C@H](CC(=O)O)NC(=O)CNC(=O)[C@H](CCCN=C(N)N)NC(=O)[C@@H]3CCCN3C(=O)[C@H](CC(N)=O)NC(=O)CC3(CCCCC3)SSC[C@@H](C(N)=O)NC(=O)[C@H](CCCN=C(N)N)NC2=O)cc1 (NPRGDY(Me)RC-NH2; linker N-8 via X1)
170 nM |  |  | COc1ccc(C[C@@H]2NC(=O)[C@H](CC(=O)O)NC(=O)CNC(=O)[C@H](CCCN=C(N)N)NC(=O)[C@@H]3CCCN3C(=O)[C@H](CC(N)=O)NC(=O)[C@H](C)SSC[C@@H](C(N)=O)NC(=O)[C@H](CCCN=C(N)N)NC2=O)cc1 (NPRGDY(Me)RC-NH2; linker N-8 via X4)
